Assay results as given in ChEMBL document CHEMBL4257453, “Identification of karanjin isolated from the Indian beech tree as a potent CYP1 enzyme inhibitor with cellular efficacy via screening of a natural product repository” (Medchemcomm, 2018).

What was measured:
CYP2D6 = CYP2D6 (Homo sapiens, UniProt P10635); test: Inhibition of recombinant human CYP2D6 expressed in baker's yeast-derived microsomes (Sacchrosomes) at 10 uM using 7-ethoxy-methyloxy-3-cyanocoumarin substrate by EROD assay relative to control; format: ADME; conditions: probe 7-ethoxy-methyloxy-3-cyanocoumarin
Summary of the method: (§1)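 Yeast microsomes carrying recombinant CYP (Sacchrosomes). […] Substrates per isoform are 7-ethoxyresorufin, 3-cyano-7-ethoxycoumarin, EOMCC or dibenzylfluorescein, read as endpoint fluorescence. Background from compound-only wells without enzyme is subtracted. Independent triplicate runs; α-naphthoflavone positive control.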

CYP1A1 [1] = molecular target: T1, CYP1A1 (Homo sapiens, UniProt P04798); test: Inhibition of human recombinant CYP1A1 expressed in HEK293 cells at 10 uM using 7-ethoxyresorufin substrate preincubated for 30 mins followed by substrate addition and measured after 60 mins by fluorescence assay relative to control; format: cell-based; conditions: HEK293 cells expressing human recombinant CYP1A1, probe 7-ethoxyresorufin
T1 sequence (P04798 whole entry): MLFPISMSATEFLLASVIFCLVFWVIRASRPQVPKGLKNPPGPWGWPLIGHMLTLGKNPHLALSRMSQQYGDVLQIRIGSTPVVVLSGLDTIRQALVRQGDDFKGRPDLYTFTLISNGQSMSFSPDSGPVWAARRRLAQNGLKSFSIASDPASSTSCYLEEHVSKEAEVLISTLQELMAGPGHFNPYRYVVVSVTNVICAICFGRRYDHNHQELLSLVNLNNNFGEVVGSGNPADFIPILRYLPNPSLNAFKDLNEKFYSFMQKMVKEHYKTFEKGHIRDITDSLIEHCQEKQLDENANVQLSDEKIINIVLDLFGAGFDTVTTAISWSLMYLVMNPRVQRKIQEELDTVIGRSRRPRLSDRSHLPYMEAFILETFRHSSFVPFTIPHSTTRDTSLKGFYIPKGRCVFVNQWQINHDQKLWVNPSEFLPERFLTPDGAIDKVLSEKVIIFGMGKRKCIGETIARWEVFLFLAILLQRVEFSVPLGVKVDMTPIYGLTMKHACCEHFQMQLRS
Summary of the method: (§2)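 HEK293 cells adapted to suspension and transiently transfected with pcDNA3.1 plasmids carrying the individual CYP; 100×10^3 cells per well in triplicate. […] Fluorogenic substrate is then added at 5 μM and fluorescence read for 60 min.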

Cytochrome P450 2C19 = Cytochrome P450 2C19 (Homo sapiens, UniProt P33261); test: Inhibition of human recombinant CYP2C19 expressed in HEK293 cells using 3-cyano-7-ethoxycoumarin substrate substrate preincubated for 30 mins followed by substrate addition and measured after 60 mins by fluorescence assay relative to control; format: ADME, cell-based; summary of the method: as §2
Cytochrome P450 1A1 = molecular target: T2, Cytochrome P450 1A1 (Homo sapiens, UniProt P04798); test: Inhibition of human recombinant CYP1A1 expressed in HEK293 cells using 7-ethoxyresorufin substrate preincubated for 30 mins followed by substrate addition and measured after 60 mins by fluorescence assay relative to control; format: cell-based; summary of the method: as §2
T2 sequence (P04798 whole entry): T1 sequence (P04798 whole entry)

Cytochrome P450 2C9 = Cytochrome P450 2C9 (Homo sapiens, UniProt P11712); test: Inhibition of human recombinant CYP2C9 expressed in HEK293 cells using 3-cyano-7-ethoxycoumarin substrate substrate preincubated for 30 mins followed by substrate addition and measured after 60 mins by fluorescence assay relative to control; format: ADME, cell-based; summary of the method: as §2
CYP1B1 = molecular target: T3, CYP1B1 (Homo sapiens, UniProt Q16678); test: Inhibition of recombinant human CYP1B1 expressed in baker's yeast-derived microsomes (Sacchrosomes) at 10 uM using 7-ethoxyresorufin substrate by EROD assay relative to control; format: ADME; conditions: probe 7-ethoxyresorufin; summary of the method: as §1
T3 sequence (Q16678 whole entry): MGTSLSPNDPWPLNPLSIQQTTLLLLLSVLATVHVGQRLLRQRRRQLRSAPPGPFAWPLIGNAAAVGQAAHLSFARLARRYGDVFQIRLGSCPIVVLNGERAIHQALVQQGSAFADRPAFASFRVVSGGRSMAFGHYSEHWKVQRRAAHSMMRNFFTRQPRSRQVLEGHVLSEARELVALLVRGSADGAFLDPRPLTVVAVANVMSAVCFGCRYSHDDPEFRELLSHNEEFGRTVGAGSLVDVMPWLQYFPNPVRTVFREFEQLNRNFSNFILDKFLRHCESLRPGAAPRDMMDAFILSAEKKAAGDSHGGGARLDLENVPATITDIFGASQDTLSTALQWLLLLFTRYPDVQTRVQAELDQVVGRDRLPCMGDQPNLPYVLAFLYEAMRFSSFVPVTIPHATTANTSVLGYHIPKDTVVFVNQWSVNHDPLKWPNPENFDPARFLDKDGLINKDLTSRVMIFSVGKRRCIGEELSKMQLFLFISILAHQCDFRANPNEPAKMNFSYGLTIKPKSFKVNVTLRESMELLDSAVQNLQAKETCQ

Cytochrome P450 3A4 = Cytochrome P450 3A4 (Homo sapiens, UniProt P08684); test: Inhibition of human recombinant CYP3A4 expressed in HEK293 cells using dibenzylfluorescein substrate substrate preincubated for 30 mins followed by substrate addition and measured after 60 mins by fluorescence assay relative to control; format: ADME, cell-based
Summary of the method: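 HEK293 cells adapted to suspension and transiently transfected with pcDNA3.1 plasmids carrying the individual CYP; 100×10^3 cells per well in triplicate. Fluorogenic substrate is then added at 5 μM and fluorescence read for 60 min.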

CYP2C19 = CYP2C19 (Homo sapiens, UniProt P33261); test: Inhibition of recombinant human CYP2C19 expressed in baker's yeast-derived microsomes (Sacchrosomes) at 10 uM using 3-cyano-7-ethoxycoumarin substrate by EROD assay relative to control; format: ADME; conditions: probe 3-cyano-7-ethoxycoumarin; summary of the method: as §1
CYP1A1 [2] = molecular target: T1, CYP1A1; test: Inhibition of recombinant human CYP1A1 expressed in baker's yeast-derived microsomes (Sacchrosomes) at 10 uM using 7-ethoxyresorufin substrate by EROD assay relative to control; conditions: probe 7-ethoxyresorufin
Summary of the method: (§3)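 Yeast microsomes carrying recombinant CYP (Sacchrosomes). Substrates per isoform are 7-ethoxyresorufin, 3-cyano-7-ethoxycoumarin, EOMCC or dibenzylfluorescein, read as endpoint fluorescence. Background from compound-only wells without enzyme is subtracted. Independent triplicate runs; α-naphthoflavone positive control.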

CYP3A4 = CYP3A4 (Homo sapiens, UniProt P08684); test: Inhibition of recombinant human CYP3A4 expressed in baker's yeast-derived microsomes (Sacchrosomes) at 10 uM using dibenzylfluorescein substrate by EROD assay relative to control; format: ADME; conditions: probe dibenzylfluorescein; summary of the method: as §1
Cytochrome P450 1A2 = molecular target: T4, Cytochrome P450 1A2 (Homo sapiens, UniProt P05177); test: Inhibition of human recombinant CYP1A2 expressed in HEK293 cells using 3-cyano-7-ethoxycoumarin substrate preincubated for 30 mins followed by substrate addition and measured after 60 mins by fluorescence assay relative to control; format: ADME, cell-based; summary of the method: as §2
T4 sequence (P05177 whole entry): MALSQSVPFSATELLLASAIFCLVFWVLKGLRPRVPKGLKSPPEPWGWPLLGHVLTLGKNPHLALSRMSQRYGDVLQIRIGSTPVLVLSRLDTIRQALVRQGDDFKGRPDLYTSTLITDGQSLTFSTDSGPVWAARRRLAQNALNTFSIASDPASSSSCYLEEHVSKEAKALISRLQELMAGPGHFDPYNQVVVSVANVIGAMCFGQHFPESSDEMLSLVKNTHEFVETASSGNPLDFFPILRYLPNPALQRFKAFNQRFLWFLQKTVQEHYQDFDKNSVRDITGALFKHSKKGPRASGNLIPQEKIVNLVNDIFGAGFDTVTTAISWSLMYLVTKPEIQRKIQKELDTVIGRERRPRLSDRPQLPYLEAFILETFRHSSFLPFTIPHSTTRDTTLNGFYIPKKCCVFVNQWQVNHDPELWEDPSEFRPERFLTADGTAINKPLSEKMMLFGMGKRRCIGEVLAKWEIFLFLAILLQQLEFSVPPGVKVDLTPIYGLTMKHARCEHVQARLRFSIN

CYP2C9 = CYP2C9 (Homo sapiens, UniProt P11712); test: Inhibition of recombinant human CYP2C9 expressed in baker's yeast-derived microsomes (Sacchrosomes) at 10 uM using 3-cyano-7-ethoxycoumarin substrate by EROD assay relative to control; format: ADME; conditions: probe 3-cyano-7-ethoxycoumarin; summary of the method: as §1
Cytochrome P450 2D6 = Cytochrome P450 2D6 (Homo sapiens, UniProt P10635); test: Inhibition of human recombinant CYP2D6 expressed in HEK293 cells using 7-ethoxy-methyloxy-3-cyanocoumarin substrate substrate preincubated for 30 mins followed by substrate addition and measured after 60 mins by fluorescence assay relative to control; format: ADME, cell-based; summary of the method: as §2
CYP1A2 = molecular target: T5, CYP1A2 (Homo sapiens, UniProt P05177); test: Inhibition of recombinant human CYP1A2 expressed in baker's yeast-derived microsomes (Sacchrosomes) at 10 uM using 3-cyano-7-ethoxycoumarin substrate by EROD assay relative to control; format: ADME; conditions: probe 3-cyano-7-ethoxycoumarin; summary of the method: as §3
T5 sequence (P05177 whole entry): T4 sequence (P05177 whole entry)

Cytochrome P450 1B1 = molecular target: T6, Cytochrome P450 1B1 (Homo sapiens, UniProt Q16678); test: Inhibition of human recombinant CYP1B1 expressed in HEK293 cells using 7-ethoxyresorufin substrate substrate preincubated for 30 mins followed by substrate addition and measured after 60 mins by fluorescence assay relative to control; format: ADME, cell-based; summary of the method: as §2
T6 sequence (Q16678 whole entry): T3 sequence (Q16678 whole entry)

Sequence of CYP2C9 (P11712 whole entry): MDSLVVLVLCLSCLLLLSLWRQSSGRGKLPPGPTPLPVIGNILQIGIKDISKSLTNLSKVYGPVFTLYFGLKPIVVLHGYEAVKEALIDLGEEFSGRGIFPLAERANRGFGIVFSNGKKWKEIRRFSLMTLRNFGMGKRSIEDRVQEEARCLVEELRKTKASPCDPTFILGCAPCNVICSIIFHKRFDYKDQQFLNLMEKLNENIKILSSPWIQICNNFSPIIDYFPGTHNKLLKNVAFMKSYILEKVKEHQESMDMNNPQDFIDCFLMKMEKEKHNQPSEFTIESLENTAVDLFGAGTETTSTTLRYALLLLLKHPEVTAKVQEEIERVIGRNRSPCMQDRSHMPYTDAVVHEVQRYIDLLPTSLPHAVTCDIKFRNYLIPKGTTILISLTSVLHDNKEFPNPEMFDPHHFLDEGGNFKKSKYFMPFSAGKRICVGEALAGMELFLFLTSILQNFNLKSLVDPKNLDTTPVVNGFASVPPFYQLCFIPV
Sequence of Cytochrome P450 2C9 (P11712 whole entry): as above
Sequence of CYP3A4 (P08684 whole entry): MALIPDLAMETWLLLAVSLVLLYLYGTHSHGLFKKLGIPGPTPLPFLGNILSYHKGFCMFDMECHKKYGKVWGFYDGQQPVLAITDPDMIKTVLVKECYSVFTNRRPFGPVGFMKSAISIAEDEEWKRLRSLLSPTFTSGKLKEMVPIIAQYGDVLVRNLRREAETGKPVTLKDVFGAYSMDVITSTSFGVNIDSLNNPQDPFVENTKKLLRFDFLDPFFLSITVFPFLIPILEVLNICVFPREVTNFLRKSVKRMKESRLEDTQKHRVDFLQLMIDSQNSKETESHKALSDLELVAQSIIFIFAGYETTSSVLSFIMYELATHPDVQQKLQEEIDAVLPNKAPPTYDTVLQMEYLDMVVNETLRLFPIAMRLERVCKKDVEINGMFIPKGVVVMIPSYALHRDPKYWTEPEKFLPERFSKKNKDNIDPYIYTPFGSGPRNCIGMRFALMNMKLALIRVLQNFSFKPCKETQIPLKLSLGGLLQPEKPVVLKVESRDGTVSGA
Sequence of Cytochrome P450 3A4 (P08684 whole entry): as above
Sequence of Cytochrome P450 2C19 (P33261 whole entry): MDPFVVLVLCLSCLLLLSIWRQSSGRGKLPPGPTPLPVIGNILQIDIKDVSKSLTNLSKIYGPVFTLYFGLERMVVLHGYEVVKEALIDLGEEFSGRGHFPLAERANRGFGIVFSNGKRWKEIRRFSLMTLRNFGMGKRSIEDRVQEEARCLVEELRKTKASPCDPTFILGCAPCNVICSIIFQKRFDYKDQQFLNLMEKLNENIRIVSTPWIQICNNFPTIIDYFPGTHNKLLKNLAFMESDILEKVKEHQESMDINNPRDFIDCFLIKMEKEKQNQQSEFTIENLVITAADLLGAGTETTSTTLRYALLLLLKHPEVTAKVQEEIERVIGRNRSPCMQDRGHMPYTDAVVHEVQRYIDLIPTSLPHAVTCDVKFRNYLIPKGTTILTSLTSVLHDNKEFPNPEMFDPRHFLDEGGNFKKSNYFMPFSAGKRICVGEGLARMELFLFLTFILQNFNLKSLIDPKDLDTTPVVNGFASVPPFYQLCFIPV
Sequence of CYP2C19 (P33261 whole entry): as above
Sequence of Cytochrome P450 2D6 (P10635 whole entry): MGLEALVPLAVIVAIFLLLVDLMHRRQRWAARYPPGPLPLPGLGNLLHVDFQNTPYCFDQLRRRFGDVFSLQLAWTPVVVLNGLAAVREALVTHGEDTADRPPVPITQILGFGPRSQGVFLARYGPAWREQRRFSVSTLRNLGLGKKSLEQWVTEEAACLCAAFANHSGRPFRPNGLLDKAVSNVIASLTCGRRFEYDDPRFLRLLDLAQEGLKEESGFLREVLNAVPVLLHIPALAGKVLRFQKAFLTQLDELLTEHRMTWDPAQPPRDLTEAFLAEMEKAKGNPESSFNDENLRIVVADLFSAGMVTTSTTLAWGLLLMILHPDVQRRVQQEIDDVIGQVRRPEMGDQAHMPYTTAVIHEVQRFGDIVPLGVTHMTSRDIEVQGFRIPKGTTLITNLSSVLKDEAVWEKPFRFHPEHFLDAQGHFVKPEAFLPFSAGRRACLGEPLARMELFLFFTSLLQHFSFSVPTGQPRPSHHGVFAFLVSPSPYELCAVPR
Sequence of CYP2D6 (P10635 whole entry, canonical isoform): as the sequence (P10635 whole entry) above

Row | Structure (SMILES) | inhibition at 10 µM (CYP2D6) [%] | inhibition at 1 h, 10 µM (CYP1A1 [1]) [%] | IC50 (Cytochrome P450 2C19) [µM] | IC50 (Cytochrome P450 1A1) [µM] | Ki (Cytochrome P450 1A1) [µM] | IC50 (Cytochrome P450 2C9) [µM] | inhibition at 10 µM (CYP1B1) [%] | IC50 (Cytochrome P450 3A4) [µM] | inhibition at 10 µM (CYP2C19) [%] | inhibition at 10 µM (CYP1A1 [2]) [%] | inhibition at 10 µM (CYP3A4) [%] | IC50 (Cytochrome P450 1A2) [µM] | Ki (Cytochrome P450 1A2) [µM] | inhibition at 10 µM (CYP2C9) [%] | IC50 (Cytochrome P450 2D6) [µM] | inhibition at 10 µM (CYP1A2) [%] | IC50 (Cytochrome P450 1B1) [µM]
1 | O=C1C=CC(=O)c2c(O)ccc(O)c21 [NAPHTHAZALIN] | 5 | 78 | > 10 | 3.82 | 3.66 | > 10 | 8 | > 10 | 4 | 79 to 99 | 15 | 2.16 | 2.22 | 5 | > 10 | 82 | > 10
2 | Nc1nccc(-c2c[nH]c3ccc(Br)cc23)n1 [MERIDIANIN C] | 5 | 41 | > 10 | 9.23 | 9.48 | > 10 | 7 | > 10 | 2 | 50 to 52 | 10 | 8.72 | 8.78 | 3 | > 10 | 55 | 0.213
3 | COc1c2ccoc2c(OCC=C(C)C)c2oc(=O)ccc12 [PHELLOPTERIN] | 20 | 90 | > 10 | 0.58 | 0.62 | > 10 | 98 | > 10 | 5 | 87 to 97 | 12 | 0.42 | 0.38 | 3 | > 10 | 96 | 0.22
4 | COc1ccc2c(c1OC)C(OC)N(C)c1c-2ccc2cc3c(cc12)OCO3 (stereo not given) | 11 | 80 | > 10 | 3.03 | 3.25 | > 10 | 10 | > 10 | 3 | 90 | 6 | 8.93 | 9.16 | 4 | > 10 | 7 | 7.7
5 | COc1ccc(-c2cc(=O)c3c(O)c(OC)c(OC)cc3o2)cc1OC | 13 | 96 | > 10 | 1.38 | 1.42 | > 10 | 70 | > 10 | 5 | 80 | 9 | 0.9 | 0.78 | 7 | > 10 | 90 | 2.5
